Test results taken from ChEMBL document CHEMBL1165969, “Synthesis and cytotoxicity of novel indirubin-5-carboxamides” (Bioorg Med Chem, 2010).
Values after ≈ are worked out from the molar mass of the structure shown.

Test: Solubility in water by spectrophotometry
Assay type: physicochemical
Details: not given

solubility | SMILES
41 µg/mL (≈ 134 µM) | O=C1Nc2ccc(C(=O)O)cc2/C1=C1/Nc2ccccc2C1=O
1600 µg/mL | CN(CC[N+](C)(C)C)C(=O)c1ccc2c(c1)/C(=C1/Nc3ccccc3C1=O)C(=O)N2.[I-]
580 µg/mL (≈ 1370 µM) | CN(C)c1ccc(NC(=O)c2ccc3c(c2)/C(=C2/Nc4ccccc4C2=O)C(=O)N3)cc1
35.4 µg/mL (≈ 90.7 µM) | CN(C)CCN(C)C(=O)c1ccc2c(c1)/C(=C1/Nc3ccccc3C1=O)C(=O)N2
> 380 µg/mL | CN(C)CCN(C)C(=O)c1ccc2c(c1)/C(=C1/Nc3ccccc3/C1=N\OCCO[C@@H]1O[C@H](CO)[C@@H](O)[C@H](O)[C@H]1O)C(=O)N2
> 2000 µg/mL | CN1CCN(CCNC(=O)c2ccc3c(c2)/C(=C2/Nc4ccccc4C2=O)C(=O)N3)CC1.Cl
6400 µg/mL (≈ 15800 µM) | CN(C)CCN(C)C(=O)c1ccc2c(c1)/C(=C1/Nc3ccccc3/C1=N\O)C(=O)N2
42 µg/mL (≈ 81.8 µM) | COc1ccc2c(c1)/C(=C1/Nc3ccccc3/C1=N\OCCO[C@@H]1O[C@H](CO)[C@@H](O)[C@H](O)[C@H]1O)C(=O)N2
21.6 µg/mL (≈ 46 µM) | O=C1Nc2ccc(C(=O)NC[C@H](O)[C@@H](O)[C@H](O)[C@H](O)CO)cc2/C1=C1/Nc2ccccc2C1=O
700 µg/mL (≈ 1620 µM) | CN1CCN(CCNC(=O)c2ccc3c(c2)/C(=C2/Nc4ccccc4C2=O)C(=O)N3)CC1
4.2 µg/mL (≈ 11.2 µM) | O=C1Nc2ccc(C(=O)N3CCNCC3)cc2/C1=C1/Nc2ccccc2C1=O
1000 µg/mL (≈ 2570 µM) | CN1CCN(C(=O)c2ccc3c(c2)/C(=C2/Nc4ccccc4C2=O)C(=O)N3)CC1
1600 µg/mL (≈ 3240 µM) | CN1CCN(c2ccc(NC(=O)c3ccc4c(c3)/C(=C3/Nc5ccccc5/C3=N\O)C(=O)N4)cc2)CC1
53000 µg/mL | COS(=O)(=O)[O-].C[N+](C)(C)CCNC(=O)c1ccc2c(c1)/C(=C1/Nc3ccccc3C1=O)C(=O)N2
9.5 µg/mL (≈ 27.2 µM) | O=C1Nc2ccc(C(=O)NCCO)cc2/C1=C1/Nc2ccccc2C1=O
2450 µg/mL | C[N+]1(C)CCN(C(=O)c2ccc3c(c2)/C(=C2/Nc4ccccc4C2=O)C(=O)N3)CC1.[I-]
523 µg/mL (≈ 1280 µM) | O=C1Nc2ccc(C(=O)N(CCO)CCO)cc2/C1=C1/Nc2ccccc2/C1=N\O
179 µg/mL (≈ 491 µM) | O=C1Nc2ccc(C(=O)NCCO)cc2/C1=C1/Nc2ccccc2/C1=N\O
6.8 µg/mL (≈ 17.3 µM) | O=C1Nc2ccc(C(=O)N(CCO)CCO)cc2/C1=C1/Nc2ccccc2C1=O
13 µg/mL (≈ 34.5 µM) | CN(C)CCNC(=O)c1ccc2c(c1)/C(=C1/Nc3ccccc3C1=O)C(=O)N2
21 µg/mL (≈ 43.5 µM) | O=C1Nc2ccc(C(=O)N(CCO)CCO)cc2/C1=C1/Nc2ccccc2/C1=N\OCC(O)CO (configuration not stated)
55.5 µg/mL (≈ 145 µM) | O=C1Nc2ccc(C(=O)Nc3cccnc3)cc2/C1=C1/Nc2ccccc2C1=O
60000 µg/mL | COS(=O)(=O)[O-].C[N+]1(C)CCN(C(=O)c2ccc3c(c2)/C(=C2/Nc4ccccc4C2=O)C(=O)N3)CC1

Test: Antiproliferative activity against human LXFL 529L cells after 3 days by sulforhodamine B assay
Assay type: functional, cell-based
Details: Homo sapiens, LXFL 529L, 72 h
Method in brief: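 Cells kept at 37 °C in humidified 5% CO2 in RPMI 1640 with 10% heat-inactivated FBS, penicillin (100 units/mL) and streptomycin, and checked for mycoplasma. Seeded, grown 24 h, then exposed to drug for 3 days in serum-containing medium. Fixed with 50% TCA solution for 1 h at 4 °C, stained with 0.4% SRB, dye eluted in 10 mM Tris pH 10.5, read at 570 nm. Growth expressed as % T/C; IC50 derived.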

SMILES | IC50
O=C1Nc2ccc(C(=O)O)cc2/C1=C1/Nc2ccccc2C1=O | 7 µM
CN(CC[N+](C)(C)C)C(=O)c1ccc2c(c1)/C(=C1/Nc3ccccc3C1=O)C(=O)N2.[I-] | 5.7 µM
CN(C)c1ccc(NC(=O)c2ccc3c(c2)/C(=C2/Nc4ccccc4C2=O)C(=O)N3)cc1 | 1.2 µM
CN(C)CCN(C)C(=O)c1ccc2c(c1)/C(=C1/Nc3ccccc3C1=O)C(=O)N2 | 5.4 µM
CN(C)CCN(C)C(=O)c1ccc2c(c1)/C(=C1/Nc3ccccc3/C1=N\OCCO[C@@H]1O[C@H](CO)[C@@H](O)[C@H](O)[C@H]1O)C(=O)N2 | > 10 µM
CN(C)CCN(C)C(=O)c1ccc2c(c1)/C(=C1/Nc3ccccc3/C1=N\O)C(=O)N2 | 2.2 µM
COc1ccc2c(c1)/C(=C1/Nc3ccccc3/C1=N\OCCO[C@@H]1O[C@H](CO)[C@@H](O)[C@H](O)[C@H]1O)C(=O)N2 | 0.5 µM
O=C1Nc2ccc(C(=O)NC[C@H](O)[C@@H](O)[C@H](O)[C@H](O)CO)cc2/C1=C1/Nc2ccccc2C1=O | > 30 µM
CN1CCN(CCNC(=O)c2ccc3c(c2)/C(=C2/Nc4ccccc4C2=O)C(=O)N3)CC1 | 7.8 µM
O=C1Nc2ccc(C(=O)N3CCNCC3)cc2/C1=C1/Nc2ccccc2C1=O | 3.2 µM
CN1CCN(C(=O)c2ccc3c(c2)/C(=C2/Nc4ccccc4C2=O)C(=O)N3)CC1 | 3.9 µM
CN1CCN(c2ccc(NC(=O)c3ccc4c(c3)/C(=C3/Nc5ccccc5/C3=N\O)C(=O)N4)cc2)CC1 | 4.2 µM
COS(=O)(=O)[O-].C[N+](C)(C)CCNC(=O)c1ccc2c(c1)/C(=C1/Nc3ccccc3C1=O)C(=O)N2 | 8.6 µM
O=C1Nc2ccc(C(=O)NCCO)cc2/C1=C1/Nc2ccccc2C1=O | 9.2 µM
C[N+]1(C)CCN(C(=O)c2ccc3c(c2)/C(=C2/Nc4ccccc4C2=O)C(=O)N3)CC1.[I-] | 2.5 µM
O=C1Nc2ccc(C(=O)N(CCO)CCO)cc2/C1=C1/Nc2ccccc2/C1=N\O | 5.9 µM
O=C1Nc2ccc(C(=O)NCCO)cc2/C1=C1/Nc2ccccc2/C1=N\O | 4.5 µM
O=C1Nc2ccccc2/C1=C1/Nc2ccccc2C1=O [INDIRUBIN] | 10 µM
O=C1Nc2ccc(C(=O)N(CCO)CCO)cc2/C1=C1/Nc2ccccc2C1=O | 4.7 µM
CN(C)CCNC(=O)c1ccc2c(c1)/C(=C1/Nc3ccccc3C1=O)C(=O)N2 | 2.3 µM
O=C1Nc2ccc(C(=O)N(CCO)CCO)cc2/C1=C1/Nc2ccccc2/C1=N\OCC(O)CO (configuration not stated) | 43 µM
O=C1Nc2ccc(C(=O)Nc3cccnc3)cc2/C1=C1/Nc2ccccc2C1=O | > 10 µM

Same assay, conditions: lxfl 529l

SMILES | IC50
CN1CCN(CCNC(=O)c2ccc3c(c2)/C(=C2/Nc4ccccc4C2=O)C(=O)N3)CC1.Cl | 6 µM
COS(=O)(=O)[O-].C[N+]1(C)CCN(C(=O)c2ccc3c(c2)/C(=C2/Nc4ccccc4C2=O)C(=O)N3)CC1 | 3.5 µM
